Measurements of several laboratories.
Each line is one published result; the experiments were not run side by side.
Target: Rho-associated protein kinase 2 (ROCK2, Homo sapiens, UniProt O75116)

Compound	test	setting	endpoint	value
COc1cc(Nc2ncc(F)c(Nc3ccc4c(n3)NC(=O)C(C)(C)O4)n2)cc(OC)c1OC	binding	10 µM	inhibition	86%
Nc1ncc(-c2nc(N3CCOCC3)nc(N3CCOCC3)n2)c(C(F)F)n1	binding, competition with immobilised ligand	10 µM	remaining binding	100%
O=c1[nH]c2ccccc2n1C1CCN(Cc2ccc(-c3[nH]c4cc5ncnc5cc4nc3-c3ccccc3)cc2)CC1	cell-free assay	0.5 µM	remaining signal	109%
N#CC1(c2ccccn2)CCN(Cc2cc(C(=O)O)c(=O)n3ccccc23)CC1	cell-free assay, competition with immobilised ligand	1 µM	remaining binding	85%
C#Cc1n[nH]c2c(-c3cn([C@@H](C)c4ccccc4)c(=O)[nH]c3=O)cc(F)cc12	enzyme activity, inhibitor	0.1 µM	inhibition	3%
Cn1cncc1[C@@](O)(COc1ccc(C#N)cc1-c1ccc(OC(F)(F)F)cc1)c1ccc(C#N)cc1	cell-free assay, competition with immobilised ligand	1 µM	remaining binding	100%
C#Cc1n[nH]c2c(-c3cn(C(C)c4ccccn4)c(=O)[nH]c3=O)cc(F)cc12 (stereo not drawn)	enzyme activity, inhibitor	1 µM	inhibition	4.2%
Cc1nn(C)cc1-c1nc2c(N3CCN(Cc4ccc(Cl)cc4)CC3)c(Cl)cnc2[nH]1	binding, competition with immobilised ligand	1 µM	remaining binding	35%
Cn1cc(-c2cc(F)cc(N3CCn4c(cc5c4CCCC5)C3=O)c2CO)cc(Nc2ccc(N3CCN(C4COC4)CC3)cn2)c1=O	enzyme activity, inhibitor	0.1 µM	inhibition	1%
COc1ncccc1-c1cnn2ccc(N3CCN(C(=O)OC(C)C)CC3)nc12	binding, competition with immobilised ligand	1 µM	remaining binding	86%
Cn1cc(-c2cccc(N3CCc4c(sc5c4CC(C)(C)C5)C3=O)c2CO)cc(Nc2ccncn2)c1=O	enzyme activity, inhibitor	1 µM	inhibition	1%
CC(C)(C)c1cc(C=C(C#N)C#N)cc(Br)c1O	enzyme activity, inhibitor	0.5 µM	remaining activity	95.6%
